Here are results for 2 compounds from ChEMBL document CHEMBL3526048, “In vitro metabolism of rivoglitazone, a novel peroxisome proliferator-activated receptor γ agonist, in rat, monkey, and human liver microsomes and freshly isolated hepatocytes” (Drug Metab Dispos, 2011).

Structures are written as SMILES.

Data set [1] has as its system Hepatocyte (Macaca fascicularis). Kind of data set: Drug level in monkey hepatocytes treated with [14C]-rivoglitazone at 30 uM after 3 hrs by radio-HPLC/LC-MS/MS analysis in presence of UDPGA, UDPGA/SAM and NADPH-generating system. The note with it: cynomolgus monkey.
The nature of data set [2]: Drug metabolism in human hepatocytes assessed as formation of 5-(4-((6-methoxy-1H-benzo[d]imidazol-2-yl)methoxy)benzyl)thiazolidine-2,4-dione at 30 uM after 3 hrs by radio-HPLC/LC-MS/MS analysis in presence of NADPH-generating system and NADPH-generating system/SAM. In kind it is ADME, cell-based, Hepatocyte.
Data set [3] is described as follows: Drug metabolism in rat hepatocytes assessed as formation of (2S,3S,4S,5R,6R)-3,4,5-trihydroxy-6-(5-(4-((6-methoxy-1-methyl-1H-benzo[d]imidazol-2-yl)methoxy)benzyl)-2,4-dioxothiazolidin-3-yl)tetrahydro-2H-pyran-2-carboxylic acid at 30 uM after 3 hrs by radio-HPLC/LC-MS/MS analysis in presence of UDPGA and UDPGA/SAM. In kind it is ADME, cell-based, Hepatocyte.

Data set [4] relates to Liver microsome. Kind of data set: Drug metabolism in Sprague-Dawley rat liver microsomes assessed as formation of (2S,3S,4S,5R,6R)-3,4,5-trihydroxy-6-(5-(4-((6-methoxy-1-methyl-1H-benzo[d]imidazol-2-yl)methoxy)benzyl)-2,4-dioxothiazolidin-3-yl)tetrahydro-2H-pyran-2-carboxylic acid at 20 uM after 4 hrs by radio-HPLC/LC-MS/MS analysis in presence of UDPGA and UDPGA/SAM. In kind it is ADME. On the technique in general: Microsomes from liver hold many membrane-bound enzymes, among them those of drug oxidation.

Data set [5] relates to Liver microsome. Kind of data set: Drug metabolism in Sprague-Dawley rat liver microsomes assessed as formation of 2-amino-3-((1-carboxy-2-(4-((6-methoxy-1-methyl-1H-benzo[d]imidazol-2-yl)methoxy)phenyl)ethyl)disulfanyl)propanoic acid at 20 uM by radio-HPLC/LC-MS/MS analysis. The data set is classed as ADME.
The target of another data set is T1, Cytochrome P450 2C8 (Homo sapiens, UniProt P10632).
T1 sequence (P10632 whole entry): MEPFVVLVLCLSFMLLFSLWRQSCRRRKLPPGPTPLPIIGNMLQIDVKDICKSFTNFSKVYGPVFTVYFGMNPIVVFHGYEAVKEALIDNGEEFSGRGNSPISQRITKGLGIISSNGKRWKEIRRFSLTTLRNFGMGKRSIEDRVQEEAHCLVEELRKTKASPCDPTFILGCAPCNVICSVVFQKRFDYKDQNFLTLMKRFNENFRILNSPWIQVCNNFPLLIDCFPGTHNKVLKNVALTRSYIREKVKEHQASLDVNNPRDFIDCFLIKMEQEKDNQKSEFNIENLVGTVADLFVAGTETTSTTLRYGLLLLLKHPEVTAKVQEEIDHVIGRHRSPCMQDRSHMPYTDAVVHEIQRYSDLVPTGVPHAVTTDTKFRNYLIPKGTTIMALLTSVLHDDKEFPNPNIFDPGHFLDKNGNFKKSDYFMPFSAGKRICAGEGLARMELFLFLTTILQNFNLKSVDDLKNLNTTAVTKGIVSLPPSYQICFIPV
Kind of data set: Activity of human CYP2C8 expressed in microsomes isolated from baculovirus infected insect cell assessed as enzyme-mediated 2-mercapto-3-(4-((6-methoxy-1-methyl-1H-benzo[d]imidazol-2-yl)methoxy)phenyl)propanoic acid formation at 20 uM after 2 hrs by radio-HPLC/LC-MS/MS analysis in presence of NADPH-generating system. In kind it is ADME. Put shortly: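 Baculovirus/insect-cell microsomes expressing single human CYPs, 1 mg/ml protein, with 50 mM potassium phosphate (pH 7.4) or 100 mM Tris-HCl (pH 7.5). NADPH-generating system: 2 mM NADP⁺, 20 mM glucose 6-phosphate, 2 units/ml G6PDH, 10 mM MgCl₂. [¹⁴C]rivoglitazone at 20 μM, 2 h at 37°C with shaking. Control used insect-cell control supersomes. Stopped with acetonitrile; supernatant concentrated under nitrogen; metabolites analysed by radio-HPLC, LC-MS and LC-MS/MS.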

For data set [6], the target named is T2, UDP-glucuronosyltransferase 2B7 (Homo sapiens, UniProt P16662).
T2 sequence (P16662 whole entry): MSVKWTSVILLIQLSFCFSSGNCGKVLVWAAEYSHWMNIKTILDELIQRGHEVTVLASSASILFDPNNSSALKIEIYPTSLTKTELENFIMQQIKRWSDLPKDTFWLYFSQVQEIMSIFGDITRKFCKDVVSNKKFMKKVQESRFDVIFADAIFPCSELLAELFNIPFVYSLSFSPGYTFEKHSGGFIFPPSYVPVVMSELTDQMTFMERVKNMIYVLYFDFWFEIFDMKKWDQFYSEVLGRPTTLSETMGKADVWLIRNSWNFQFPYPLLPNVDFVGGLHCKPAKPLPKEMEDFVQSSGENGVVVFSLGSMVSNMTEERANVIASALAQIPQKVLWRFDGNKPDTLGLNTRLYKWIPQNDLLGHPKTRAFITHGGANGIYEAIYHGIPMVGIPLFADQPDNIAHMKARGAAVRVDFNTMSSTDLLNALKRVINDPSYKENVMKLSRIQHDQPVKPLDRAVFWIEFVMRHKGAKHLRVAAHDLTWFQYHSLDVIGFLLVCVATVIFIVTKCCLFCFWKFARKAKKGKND
Kind of data set: Activity of human UGT2B7 expressed in microsomes isolated from baculovirus infected insect cell assessed as enzyme-mediated (2S,3S,4S,5R,6R)-3,4,5-trihydroxy-6-(5-(4-((6-methoxy-1-methyl-1H-benzo[d]imidazol-2-yl)methoxy)benzyl)-2,4-dioxothiazolidin-3-yl)tetrahydro-2H-pyran-2-carboxylic acid formation at 20 uM after 4 hrs by radio-HPLC/LC-MS/MS analysis in presence of UDPGA and UDPGA/SAM. In kind it is ADME.

Another data set addresses Cytochrome P450 3A4 (Homo sapiens, UniProt P08684). Kind of data set: Activity of human CYP3A4 expressed in microsomes isolated from baculovirus infected insect cell assessed as enzyme-mediated 2-hydroxy-3-(4-((6-methoxy-1-methyl-1H-benzo[d]imidazol-2-yl)methoxy)phenyl)propanamide formation at 20 uM after 2 hrs by radio-HPLC/LC-MS/MS analysis in presence of NADPH-generating system and NADPH-generating system/SAM. The data set is classed as ADME.

Data set [7] is described as follows: Drug metabolism in monkey hepatocytes assessed as formation of 3-(4-((6-methoxy-1-methyl-1H-benzo[d]imidazol-2-yl)methoxy)phenyl)-2-(methylthio)propanamide at 30 uM after 3 hrs by radio-HPLC/LC-MS/MS analysis in presence of NADPH-generating system/SAM. Conditions: cynomolgus monkey.

Chain of Cytochrome P450 3A4 (P08684 whole entry): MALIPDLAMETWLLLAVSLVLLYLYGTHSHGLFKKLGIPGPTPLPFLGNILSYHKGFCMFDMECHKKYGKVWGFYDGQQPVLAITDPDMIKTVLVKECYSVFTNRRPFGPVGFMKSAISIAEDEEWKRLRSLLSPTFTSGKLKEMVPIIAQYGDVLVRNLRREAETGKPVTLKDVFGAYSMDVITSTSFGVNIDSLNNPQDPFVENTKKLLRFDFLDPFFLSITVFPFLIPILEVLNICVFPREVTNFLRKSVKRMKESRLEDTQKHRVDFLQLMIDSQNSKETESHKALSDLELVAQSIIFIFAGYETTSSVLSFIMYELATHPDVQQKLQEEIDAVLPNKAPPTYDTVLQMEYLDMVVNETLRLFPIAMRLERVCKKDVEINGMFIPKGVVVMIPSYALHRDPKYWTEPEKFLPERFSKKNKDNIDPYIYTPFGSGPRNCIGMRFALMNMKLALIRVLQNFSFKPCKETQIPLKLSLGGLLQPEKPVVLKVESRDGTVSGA

Consider `COc1ccc2nc(COc3ccc(CC(S)C(=O)O)cc3)n(C)c2c1` (centres undefined), for which the Drug metabolism entry in data set [1] is “metabolite_not_detected”.
Turning to `COc1ccc2nc(COc3ccc(C[14CH]4SC(=O)NC4=O)cc3)n(C)c2c1.Cl` (racemic), the Drug metabolism entry in data set [2] is “metabolite_detected”; in [3], “metabolite_detected”; in the data set on Liver microsome [4], “metabolite_detected”; in the data set with Liver microsome [5] it was “metabolite_not_detected”; at Cytochrome P450 2C8, “metabolite_detected”; in data set [6], “metabolite_detected”. Moreover, the Drug metabolism result (on Cytochrome P450 3A4; in [7]) was “metabolite_detected” each time.
